Measured values published in article PMC4324418 (ACS Chemical Neuroscience, 2014).
Marks after values point to notes of the source that are not given here.

Key:
rat M2 receptor = assay: Calcium mobilization, selectivity; type: cell-based
Outline: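 Cells were seeded at 15000/well in DMEM with 10% dialyzed FBS, 20 mM HEPES and 1 mM pyruvate, then cultured overnight at 37 °C/5% CO2. M2 and M4 lines were cotransfected with Gqi5. Cells were loaded with 1 μM Fluo-4AM (HBSS, 20 mM HEPES, 2.5 mM probenecid, pH 7.4) for 50 min at 37 °C. ACh was added 140 s after test compound. Calcium signal was expressed as % of the 10 μM ACh maximum.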

rat M4 receptor = target: T1, rat M4 receptor (Rattus norvegicus, UniProt P08485); assay: [3H]NMS radioligand binding, modulation of ACh affinity; conditions: ACh displacement of [3H]NMS, modulator 300 nM to 10 μM
T1 sequence (P08485 1-478): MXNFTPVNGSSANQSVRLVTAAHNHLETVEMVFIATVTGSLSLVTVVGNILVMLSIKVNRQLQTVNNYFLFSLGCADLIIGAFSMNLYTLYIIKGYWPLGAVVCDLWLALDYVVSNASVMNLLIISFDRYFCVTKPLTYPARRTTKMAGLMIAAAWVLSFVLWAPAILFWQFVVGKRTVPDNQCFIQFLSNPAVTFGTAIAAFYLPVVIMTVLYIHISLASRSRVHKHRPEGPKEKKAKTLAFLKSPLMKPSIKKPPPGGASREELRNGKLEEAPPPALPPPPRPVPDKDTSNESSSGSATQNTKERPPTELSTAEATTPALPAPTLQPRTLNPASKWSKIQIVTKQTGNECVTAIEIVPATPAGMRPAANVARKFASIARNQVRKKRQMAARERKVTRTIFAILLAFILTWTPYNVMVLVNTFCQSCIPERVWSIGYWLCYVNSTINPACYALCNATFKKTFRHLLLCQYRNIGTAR
Outline: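 Membranes came from CHO cells expressing rat M4 cotransfected with Gqi5, homogenized in 50 mM Tris-HCl/0.9% NaCl, pH 7.4. Membranes (10 μg/well) were incubated with 300 pM [3H]NMS, fixed modulator (300 nM–10 μM) or vehicle, and ACh (1 nM–1 mM) for 3 h at room temperature with shaking. Buffer was 100 mM NaCl, 10 mM MgCl2, 20 mM HEPES, […], pH 7.4. Nonspecific binding was set with 10 μM atropine. Bound ligand was filtered and counted; n ≥ 2. Cooperativity was fitted with the […].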

[1] = target: T2, guinea pig adenosine transporter (Cavia porcellus, UniProt H0V4R7); assay: Cerep panel, displacement of [3H]NTBI binding
T2 sequence (H0V4R7 1-461): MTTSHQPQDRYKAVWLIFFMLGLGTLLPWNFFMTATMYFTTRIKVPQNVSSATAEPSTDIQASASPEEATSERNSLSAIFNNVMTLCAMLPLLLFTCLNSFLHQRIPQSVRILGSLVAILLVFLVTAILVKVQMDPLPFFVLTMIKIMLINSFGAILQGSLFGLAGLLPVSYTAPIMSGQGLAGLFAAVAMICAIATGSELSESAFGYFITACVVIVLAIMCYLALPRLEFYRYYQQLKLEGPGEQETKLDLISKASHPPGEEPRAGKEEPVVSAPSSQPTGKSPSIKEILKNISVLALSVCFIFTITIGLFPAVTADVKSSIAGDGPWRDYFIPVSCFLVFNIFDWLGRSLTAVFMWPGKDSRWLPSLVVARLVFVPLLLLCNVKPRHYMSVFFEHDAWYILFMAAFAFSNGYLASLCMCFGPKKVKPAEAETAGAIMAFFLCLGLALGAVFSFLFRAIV

M4 KO mice [2] = assay: MK-801-induced hyperlocomotion in M4 KO mice; type: in vivo, mouse
Outline: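 Wild-type and M4 KO mice were habituated 90 min in a photobeam open field. They then received vehicle (10% Tween 80 IP), followed 30 min later by saline or MK-801 IP, and activity was recorded for 120 min. Distance traveled was binned per 5 min. Totals covered t = 120 to 240 min and were analyzed by ANOVA with Bonferroni post hoc tests.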

wild-type mice [3] = assay: MK-801-induced locomotor and nonlocomotor open field behaviors; type: in vivo, mouse
Outline: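 After 90 min open-field habituation, mice received vehicle (10% Tween 80 IP) or test compound (3–30 mg/kg IP). Saline or MK-801 (0.3 mg/kg IP) followed 30 min later. Over the next 120 min, ambulatory episodes, vertical counts, stereotypic counts and resting time were scored. Groups were 7–13 mice; ANOVA with Bonferroni tests.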

wild-type mice [4] = assay: Touchscreen pairwise visual discrimination task, wild-type mice; type: in vivo, mouse
Outline: (§1)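 Mice aged 8–11 weeks were held at ~85% free-feeding weight, with water freely available. They were trained on touchscreen nosepoke discrimination (60 trials or 60 min) to ≥85% accuracy on 3 consecutive days. Next day: vehicle (10% Tween 80 IP) or test compound (3–30 mg/kg IP) 60 min pre-test, then saline or MK-801 (0.1–0.3 mg/kg IP) 30 min later. Mice were retested drug-free 24 h later. Analysis: ANOVA with Bonferroni tests.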

M4 KO mice [5] = assay: Touchscreen pairwise visual discrimination task, M4 KO mice; type: in vivo, mouse
Outline: as §1

wild-type mice [6] = assay: Cue-dependent fear conditioning; type: in vivo, mouse; conditions: 3–30 mg/kg prior to the conditioning session
in vivo = conditions: male, Sprague-Dawley, rat, po, 3 mg/kg, Tmax,p
[7] = VU0467154 3.0 mg/kg IP + MK-801 0.30 mg/kg IP
[8] = VU0467154 3.0 mg/kg IP + vehicle
[9] = VU0467154 5.6 mg/kg IP + MK-801 0.30 mg/kg IP
[10] = VU0467154 5.6 mg/kg IP + vehicle
[11] = VU0467154 10.0 mg/kg IP + MK-801 0.30 mg/kg IP
[12] = VU0467154 10.0 mg/kg IP + vehicle
[13] = VU0467154 30.0 mg/kg IP + vehicle
[14] = M4 KO, VU0467154 10.0 mg/kg IP + MK-801 0.30 mg/kg IP
[15] = M4 KO, VU0467154 10.0 mg/kg IP + vehicle

## Cc1nnc2sc(C(=O)NCc3ccc(S(=O)(=O)C(F)(F)F)cc3)c(N)c2c1C [VU0467154, 5-amino-3,4-dimethyl-N-(4-((trifluoromethyl)sulfonyl)benzyl)thieno[2,3-c]pyridazine-6-carboxamide]
Rat M2 receptor
  potentiation of ACh response (calcium response): lack of a calcium response
Rat M4 receptor
  increase in M4 affinity for ACh (α): 14.5 fold
  log α (binding cooperativity with ACh): 1.16 ± 0.06
[1]
  Ki: 98 nM
M4 KO mice [2]
  effect on MK-801-induced hyperlocomotion: had no effect on the time course of MK-801-induced hyperlocomotion
wild-type mice [3]
  reversal of MK-801-induced increases in ambulatory episodes and vertical counts: potently reversed
  reversal of MK-801-mediated increase in stereotypic counts and decreases in resting time: appeared to be less potent
wild-type mice [4]; 3 mg/kg VU0467154 in combination with 0.3 mg/kg MK-801
  animals that did not complete all 60 trials in the 60 min session: 14%
wild-type mice [4]; 10 mg/kg VU0467154 alone
  animals that did not complete all 60 trials in the 60 min session: 25%
wild-type mice [4]; 30 mg/kg VU0467154 alone
  animals that did not complete all 60 trials in the 60 min session: 33%
wild-type mice [4]; [7]
  correct reward collection latency: 3.34 ± 2.06 s
  correct touch latency: 18.14 ± 14.17 s
  time to complete 60 trials: 1239 ± 397.7 ^d s
wild-type mice [4]; [8]
  correct reward collection latency: 1.13 ± 0.07 s
  correct touch latency: 2.01 ± 0.16 s
  time to complete 60 trials: 1061 ± 130.2 s
wild-type mice [4]; [9]
  correct reward collection latency: 1.23 ± 0.08 s
  correct touch latency: 4.10 ± 0.63 s
  time to complete 60 trials: 856 ± 58.4 s
wild-type mice [4]; [10]
  correct reward collection latency: 2.09 ± 0.50 s
  correct touch latency: 2.24 ± 0.36 s
  time to complete 60 trials: 1256 ± 211.5 s
wild-type mice [4]; [11]
  correct reward collection latency: 1.33 ± 0.08 s
  correct touch latency: 6.39 ± 1.11 s
  time to complete 60 trials: 1017 ± 89.1 s
wild-type mice [4]; [12]
  correct reward collection latency: 9.24 ± 6.71 s
  correct touch latency: 18.58 ± 8.50 s
  time to complete 60 trials: 2171 ± 424.8 ^b s
wild-type mice [4]; [13]
  correct reward collection latency: 2.82 ± 0.71 s
  correct touch latency: 20.89 ± 4.17 s
  time to complete 60 trials: 2557 ± 397.1 ^c s
M4 KO mice [5]; M4 KO mice
  reversal of MK-801-induced pairwise discrimination deficit: did not reverse the MK-801-induced pairwise discrimination deficit
M4 KO mice [5]; M4 KO, MK-801 in combination with VU0467154 (vehicle 91%)
  response accuracy on the test day: 64%
M4 KO mice [5]; [14]
  correct reward collection latency: 1.57 ± 0.07 s
  correct touch latency: 8.45 ± 1.57 s
  time to complete 60 trials: 1120 ± 95.5 s
M4 KO mice [5]; [15]
  correct reward collection latency: 3.19 ± 0.73 s
  correct touch latency: 22.81 ± 8.86 s
  time to complete 60 trials: 2080 ± 384.9 ^e s
wild-type mice [6]
  acquisition of cue-dependent fear conditioning: enhanced acquisition of cue-dependent fear conditioning
In vivo
  Tmax: ~3 h
